Test results from ChEMBL document CHEMBL4311988, “Identification of novel non-nucleoside vinyl-stilbene analogs as potent norovirus replication inhibitors with a potential host-targeting mechanism” (Eur J Med Chem, 2019).
The source made the active and inactive calls. The calls are words filed in the database; no cut-off is given here.

What was measured:
[1] = molecular target: T1, Nuclear factor erythroid 2-related factor 2 (Homo sapiens) (UniProt Q16236); experiment: Activation of NRF2 pathway in human HG23 cells transfected with human norovirus at 10 uM after 72 hrs by dual-luciferase reporter gene assay; type: cell-based
T1 sequence (whole entry): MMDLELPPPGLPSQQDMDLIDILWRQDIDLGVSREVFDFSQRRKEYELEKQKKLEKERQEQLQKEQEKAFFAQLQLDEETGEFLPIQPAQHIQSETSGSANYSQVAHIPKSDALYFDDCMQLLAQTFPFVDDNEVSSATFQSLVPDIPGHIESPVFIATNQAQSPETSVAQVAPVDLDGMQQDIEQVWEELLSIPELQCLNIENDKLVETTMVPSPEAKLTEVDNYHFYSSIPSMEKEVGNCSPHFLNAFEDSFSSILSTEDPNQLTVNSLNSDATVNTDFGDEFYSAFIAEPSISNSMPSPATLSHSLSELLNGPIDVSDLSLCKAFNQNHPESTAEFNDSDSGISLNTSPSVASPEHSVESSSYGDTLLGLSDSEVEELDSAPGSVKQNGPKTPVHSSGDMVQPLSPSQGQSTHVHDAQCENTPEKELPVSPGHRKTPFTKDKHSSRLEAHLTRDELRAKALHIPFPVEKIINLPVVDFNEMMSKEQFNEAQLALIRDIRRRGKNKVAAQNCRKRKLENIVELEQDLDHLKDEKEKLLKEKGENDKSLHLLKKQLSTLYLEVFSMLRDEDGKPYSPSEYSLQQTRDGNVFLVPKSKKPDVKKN
How it was run: (§1)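 HG23 cells carrying the NV replicon were transfected with a Cignal finder reporter array and then given DMSO or 10 μM test compound for 72 h. Luciferase activity for each pathway was read with a dual-luciferase reagent.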

Norovirus [2] = experiment: Antiviral activity against human norovirus infected in human HG23 cells assessed as inhibition of viral replication at 10 uM after 3 days by qRT-PCR analysis relative to control; type: functional; parameters: scale not given: the % may be the effect or the level left
[3] = Metabolic stability in human liver microsomes assessed as compound remaining at 1 uM preincubated for 5 mins followed by NADPH addition and measured after 30 mins by LC-MS/MS analysis relative to control; type: ADME, Microsome; details: read-out: Stability
How it was run: (§2)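 Human or mouse liver microsomes (0.5 mg/ml) in 0.1 M phosphate buffer pH 7.4 were preincubated with compound at 1 μM for 5 min at 37 °C. An NADPH regeneration system was then added or omitted, and incubation continued 30 min at 37 °C. Reactions were stopped with acetonitrile containing internal standard. Parent compound remaining was measured by LC-MS/MS (C18 column, 0.1% formic acid water/acetonitrile).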

[4] = Metabolic stability in human liver microsomes assessed as compound remaining at 1 uM after 30 mins in absence of NADPH by LC-MS/MS analysis relative to control; type: ADME, Microsome; details: read-out: Stability; how it was run: as §2
[5] = Cytotoxicity against human HG23 cells assessed as cell viability at 10 uM after 3 days by tetrazolium dye based assay relative to control; details: read-out: Activity
How it was run: (§3)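 HG23 cells were treated with DMSO or compound for 3 days, at 10 μM for single-point testing or across a dose range for CC50. Viability was read with a tetrazolium salt (EZ-CYTOX) reagent. Values are means of the most representative triplicate experiment with standard deviations.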

Feline calicivirus = experiment: Antiviral activity against feline calicivirus- infected in cat CRFK cells at >5 uM after 48 hrs by crystal violet staining based assay; type: functional, organism-based
[6] = Cytotoxicity against human HG23 cells assessed as reduction in cell viability after 3 days by tetrazolium dye based assay; how it was run: as §3
Norovirus GII.4 = experiment: Inhibition of norovirus GII.4 RNA-dependent RNA polymerase using poly(C)RNA as substrate incubated for 10 mins and measured after 15 mins by picogreen staining based assay
How it was run: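 Recombinant human norovirus GII.4 Sydney 2012 RdRp (400 ng) was preincubated with compound (10 μM) or DMSO (0.5% v/v) for 10 min at 25 °C. It was then added to 5 μM rGTP, 6 μg/mL poly(C), 2.5 mM MnCl₂, 5 mM DTT, 0.01% BSA and 0.005% Tween 20 in 20 mM Tris-HCl pH 7.5. After 15 min at 25 °C, reactions were stopped with 10 mM EDTA and dsRNA quantified by PicoGreen fluorescence (ex 480/em 520). Two independent experiments were run in triplicate.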

Norovirus [7] = experiment: Antiviral activity against human norovirus infected in human HG23 cells assessed as inhibition of viral replication after 3 days by qRT-PCR analysis; type: functional, organism-based; details: HG23, 72 h
[8] = Metabolic stability in mouse liver microsomes assessed as compound remaining at 1 uM after 30 mins in absence of NADPH by LC-MS/MS analysis relative to control; type: ADME, Microsome; details: read-out: Stability; how it was run: as §2
[9] = Metabolic stability in mouse liver microsomes assessed as compound remaining at 1 uM preincubated for 5 mins followed by NADPH addition and measured after 30 mins in presence of NADPH relative to control; type: ADME, Microsome; details: read-out: Stability; how it was run: as §2
Murine norovirus 1 = experiment: Antiviral activity against MNV-1 infected in mouse RAW264.7 cells at 0.05 to 10 uM after 48 hrs by crystal violet staining based assay; type: functional, cell-based
[10] = molecular target: T2, Heat shock factor protein 1 (Homo sapiens) (UniProt Q00613); experiment: Activation of HSF-1 in human HG23 cells transfected with human norovirus after 72 hrs by dual-luciferase reporter gene assay; type: cell-based; how it was run: as §1
T2 sequence (whole entry): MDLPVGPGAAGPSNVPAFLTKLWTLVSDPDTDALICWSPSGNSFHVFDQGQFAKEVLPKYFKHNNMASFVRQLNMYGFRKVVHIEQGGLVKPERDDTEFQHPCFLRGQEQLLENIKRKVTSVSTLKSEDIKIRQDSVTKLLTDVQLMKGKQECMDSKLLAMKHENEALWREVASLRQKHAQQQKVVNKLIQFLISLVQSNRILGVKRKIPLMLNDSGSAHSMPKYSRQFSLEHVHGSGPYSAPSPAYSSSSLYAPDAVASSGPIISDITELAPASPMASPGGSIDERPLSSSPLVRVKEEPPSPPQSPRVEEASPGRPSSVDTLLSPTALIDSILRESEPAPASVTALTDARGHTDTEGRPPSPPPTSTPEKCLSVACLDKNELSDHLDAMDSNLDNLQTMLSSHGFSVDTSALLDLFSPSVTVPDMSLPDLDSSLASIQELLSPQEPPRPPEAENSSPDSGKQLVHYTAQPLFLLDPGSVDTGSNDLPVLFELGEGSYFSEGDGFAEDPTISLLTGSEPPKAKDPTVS

[11] = Therapeutic index, ratio of CC50 for cytotoxicity against human HG23 cells harboring human norovirus replicons to EC50 for antiviral activity against norovirus infected in human HG23 cells; type: toxicity, cell-based; details: read-out: Ratio CC50/EC50
[12] = molecular target: T2, Heat shock factor protein 1 (Homo sapiens); experiment: Activation of HSF-1 in human HG23 cells transfected with human norovirus at 10 uM after 72 hrs by dual-luciferase reporter gene assay; type: cell-based; how it was run: as §1
Norovirus [13] = experiment: Antiviral activity against human norovirus infected in HG23 cells assessed as inhibition of neomycin phosphotransferase protein expression after 5 days by Western blot analysis; type: functional, organism-based; details: HG23, 120 h

C=Cc1c(OC)cc(/C=C/c2ccc(C(=O)N3CCN(Cc4ccc(C(F)(F)F)cc4)CC3)cc2)cc1OC
Activity [1]: Active | Activity (Norovirus [2]): 4.2% | remaining at 0.5 h, 1 µM [3]: 89.1% | remaining at 0.5 h, 1 µM [4]: 94.3% | viability at 72 h, 10 µM [5]: 105% | Activity (Feline calicivirus): Active | CC50 at 72 h [6]: > 100000 nM | inhibition (Norovirus GII.4): inactive | EC50 (Norovirus [7]): 2430 nM | remaining at 0.5 h, 1 µM [8]: 99.2% | remaining at 0.5 h, 1 µM [9]: 70.5% | Activity (Murine norovirus 1): inactive | Activity [10]: Dose-dependent effect | selectivity ratio [11]: > 41.2 | Activity [12]: Active | EC50 (Norovirus [13]): 800 nM
